Tests used:
Canis familiaris [1] = assay: Intravenous gastric antisecretory activity against histamine-stimulated Heidenhain Pouch (HP) dogs at 1 ug/kg; format: functional; conditions: Canis lupus familiaris, Stomach
Procedure, shortened: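 Conscious, 18-h-fasted Heidenhain pouch dogs in Pavlov stands, iv 0.15 M NaCl infusion, used at most weekly. Histamine 1.0 mg/h was infused after a 15–30-min basal period. At steady state (about 1 h), a single iv bolus was given in ethanol stock diluted with isoosmotic pH 7.4 phosphate buffer (≤20% ethanol). Acid was titrated to pH 7.0 over 15-min collections; percent inhibition was taken from maximum inhibition of total acid output.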

Canis familiaris [2] = species: Canis familiaris; assay: Oral gastric antisecretory effect in histamine-stimulated Heidenhain Pouch (HP) dogs; format: functional; conditions: Canis lupus familiaris, Stomach, in the assay text read “gastric fistula (GF)” for “Heidenhain Pouch (HP)”
Procedure, shortened: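 Conscious gastric fistula dogs, 4–12 per dose, three doses. After a 30-min basal period, drug was given intragastrically via dosing plug and the cannula closed for 30 min. Histamine was then infused at 15 μg/kg per h, with 30-min collections for 4 h. Acid was titrated to pH 7.0. ED50 is the dose giving 50% inhibition of 4-h total acid output. Relative potency and 95% limits came from bioassay analysis.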

[3] = Ratio of ED50 value of diarrheal effect to that of ED50 value of antisecretory effect; format: functional
Procedure, shortened: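 Ratio of rat oral diarrheal ED50 at 8 h to intragastric antisecretory ED50 in histamine-stimulated gastric fistula dogs (4-h total acid output).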

Canis familiaris [4] = species: Canis familiaris; assay: Relative gastric antisecretory effect in histamine-stimulated gastric fistula (GF) dogs; conditions: Canis lupus familiaris, Stomach
Rattus norvegicus = species: Rattus norvegicus; assay: Effect determining the diarrheagenic activity in rats; format: functional
Procedure, shortened: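 Adult male Charles River rats (210–230 g), housed singly and fasted 24 h, n = 6–12. Logarithmically graded oral doses were given. Diarrhea was scored all-or-none hourly to 8 h. ED50 and approximate asymptotic 95% confidence limits came from a maximum-likelihood logistic dose–response fit.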

| Structure (SMILES) | inhibition in vivo at 0.001 mg/kg (Canis familiaris [1]) [%] | ED50 (Canis familiaris [2]) [µg/kg] | Ratio [3] | Relative potency (Canis familiaris [4]) | ED50 (Rattus norvegicus) [µg/kg] |
| --- | --- | --- | --- | --- | --- |
| CCCCC(C)(O)C/C=C/[C@H]1[C@H](O)CC(=O)[C@@H]1C/C=C/C=C\CC(=O)OC (stereo not given in full) | 96 |  |  |  |  |
| CCCCC(C)(O)C/C=C/[C@H]1[C@H](O)CC(=O)[C@@H]1CC/C=C\CCC(=O)OC (stereo not given in full) [ENISOPROST] | 92 | 0.05 | 1240 | 1 | 62 |
| CCCCC(C)(O)C/C=C/[C@H]1[C@H](O)CC(=O)[C@@H]1CC/C=C\C=C\C(=O)OC (stereo not given in full) | 41 |  |  |  |  |
| CCCCC(C)(O)C/C=C/[C@H]1[C@H](O)CC(=O)[C@@H]1C/C=C\C=C\CC(=O)OC (stereo not given in full) | 83 | 0.08 | 7120 | 0.31 | 570 |
| CCCCC(C)(O)C/C=C/[C@H]1[C@H](O)CC(=O)[C@@H]1CC/C=C/C=C/C(=O)OC (stereo not given in full) | 53 |  |  |  |  |
| CCCCC(C)(O)C/C=C/[C@H]1[C@H](O)CC(=O)[C@@H]1CCCCCCC(=O)OC (stereo not given in full) [MISOPROSTOL] | 79 | 0.28 | 1310 | 0.08 |  |
| CCCCC(C)(O)C/C=C/[C@H]1[C@H](O)CC(=O)[C@@H]1C/C=C/C=C/CC(=O)OC (stereo not given in full) | 21 |  |  |  |  |
| CCCCC(C)(O)C/C=C/[C@H]1[C@H](O)CC(=O)[C@@H]1C/C=C/C/C=C/C(=O)OC (stereo not given in full) | 68 |  |  |  |  |
| CCCCC(C)(O)C/C=C/[C@H]1[C@H](O)CC(=O)[C@@H]1C/C=C\C/C=C/C(=O)OC (stereo not given in full) | 0 |  |  |  |  |

— ChEMBL document CHEMBL1123305, “Synthesis and gastric antisecretory properties of alpha chain diene derivatives of misoprostol” (1986)
